From ChEMBL document CHEMBL5154945, “Discovery and Optimization of Pyrrolopyrimidine Derivatives as Selective Disruptors of the Perinucleolar Compartment, a Marker of Tumor Progression toward Metastasis” (J Med Chem, 2022)
“And” between values parts separate entries of the source, which are not always exact repeats. Identical values can stand only once.

How the values were obtained:
[1] = Cytotoxicity against human PC-3M cells expressing PTB/GFP fusion protein assessed as reduction in ATP level and measured after 24 to 48 hrs by ATPlite luminescence assay; type: toxicity, cell-based
[2] = Microsomal stability in CD1 mouse liver microsomes assessed as half life measured upto 60 mins in presence of NADPH by LC-MS analysis; settings: CD1, mouse, liver microsomes
[3] = test system: PC-3M; experiment: Cytotoxicity against human PC-3M cells expressing PTB/GFP fusion protein assessed as reduction in ATP level at 20 uM and measured after 24 to 48 hrs by ATPlite luminescence assay; type: toxicity, cell-based; settings: time 24-48 hrs
[4] = test system: PC-3M; experiment: Antiproliferative activity against human PC-3M cells expressing PTB/GFP fusion protein assessed as inhibition of nucleolar volume measured after 24 hrs by Nucleolar-id Green Detection based confocal microscopic analysis; type: functional, cell-based
[5] = test system: PC-3M; experiment: Antiproliferative activity against human PC-3M cells expressing PTB/GFP fusion protein assessed as reduction of nucleolar volume at 1 to 30 uM measured after 24 hrs by Nucleolar-id Green Detection based confocal microscopic analysis; type: functional, cell-based; settings: dose 1-30 µM, DDE = dose-dependent effect
Method in brief: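 PC-3M cells grown in RPMI 1640 with 10% FBS and penicillin/streptomycin, trypsinized at 70% confluence, and seeded at 2×10^5 cells/mL overnight at 37 °C, 5% CO₂. Medium replaced with compound or 1% DMSO for 24 h. Nucleoli stained with Nucleolar-ID Green and nuclei with Hoechst 33342, then imaged by confocal microscopy. Bright green objects in three images per condition normalized to nuclei count; vehicle set to 100.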

[6] = Kinetic solubility of compound
[7] = Clast in male C57BL/6 mouse at 50 mg/kg, ip at 48 hrs by LC-MS/MS analysis; settings: in vivo
[8] = test system: CCRF-CEM; experiment: Anticancer activity against human CCRF-CEM cells assessed as cell growth inhibition; type: functional, cell-based; settings: dose 1-100 µM, DDE = dose-dependent effect
[9] = test system: SR; experiment: Anticancer activity against human SR cells assessed as cell growth inhibition; type: functional, cell-based; settings: dose 1-100 µM, DDE = dose-dependent effect
[10] = test system: NCI-H226; experiment: Anticancer activity against human NCI-H226 cells assessed as cell growth inhibition; type: functional, cell-based; settings: dose 1-100 µM, DDE = dose-dependent effect
[11] = test system: NCI-H23; experiment: Anticancer activity against human NCI-H23 cells assessed as cell growth inhibition; type: functional, cell-based; settings: dose 1-100 µM, DDE = dose-dependent effect
[12] = test system: NCI-H460; experiment: Anticancer activity against human NCI-H460 cells assessed as cell growth inhibition; type: functional, cell-based; settings: dose 1-100 µM, DDE = dose-dependent effect
[13] = test system: NCI-H522; experiment: Anticancer activity against human NCI-H522 cells assessed as cell growth inhibition; type: functional, cell-based; settings: dose 1-100 µM, DDE = dose-dependent effect
[14] = test system: COLO 205; experiment: Anticancer activity against human COLO 205 cells assessed as cell growth inhibition; type: functional, cell-based; settings: dose 1-100 µM, DDE = dose-dependent effect
[15] = test system: HCC 2998; experiment: Anticancer activity against human HCC 2998 cells assessed as cell growth inhibition; type: functional, cell-based; settings: dose 1-100 µM, DDE = dose-dependent effect
[16] = test system: HT-29; experiment: Anticancer activity against human HT-29 cells assessed as cell growth inhibition; type: functional, cell-based; settings: dose 1-100 µM, DDE = dose-dependent effect
[17] = test system: SW-620; experiment: Anticancer activity against human SW-620 cells assessed as cell growth inhibition; type: functional, cell-based; settings: dose 1-100 µM, DDE = dose-dependent effect
[18] = test system: SF-295; experiment: Anticancer activity against human SF-295 cells assessed as cell growth inhibition; type: functional, cell-based; settings: dose 1-100 µM, DDE = dose-dependent effect
[19] = test system: OVCAR-4; experiment: Anticancer activity against human OVCAR-4 cells assessed as cell growth inhibition; type: functional, cell-based; settings: dose 1-100 µM, DDE = dose-dependent effect
[20] = test system: 786-0; experiment: Anticancer activity against human 786-0 cells assessed as cell growth inhibition; type: functional, cell-based; settings: dose 1-100 µM, DDE = dose-dependent effect
[21] = test system: A498; experiment: Anticancer activity against human A498 cells assessed as cell growth inhibition; type: functional, cell-based; settings: dose 1-100 µM, DDE = dose-dependent effect
[22] = test system: CAKI-1; experiment: Anticancer activity against human CAKI-1 cells assessed as cell growth inhibition; type: functional, cell-based; settings: dose 1-100 µM, DDE = dose-dependent effect
[23] = test system: RXF 393; experiment: Anticancer activity against human RXF 393 cells assessed as cell growth inhibition; type: functional, cell-based; settings: dose 1-100 µM, DDE = dose-dependent effect
[24] = test system: PC-3; experiment: Anticancer activity against human PC-3 cells assessed as cell growth inhibition; type: functional, cell-based; settings: dose 1-100 µM, DDE = dose-dependent effect
[25] = test system: MCF7; experiment: Anticancer activity against human MCF7 cells assessed as cell growth inhibition; type: functional, cell-based; settings: dose 1-100 µM, DDE = dose-dependent effect
[26] = molecular target: 5-hydroxytryptamine receptor 1B (Homo sapiens) (UniProt P28222); experiment: Binding affinity to 5-HT1B receptor (unknown origin) at 10000 nM by radioligand displacement assay relative to control
[27] = molecular target: 5-hydroxytryptamine receptor 1D (Homo sapiens) (UniProt P28221); experiment: Binding affinity to 5-HT1D receptor (unknown origin) at 10000 nM by radioligand displacement assay relative to control
[28] = molecular target: 5-hydroxytryptamine receptor 5A (Homo sapiens) (UniProt P47898); experiment: Binding affinity to 5-HT5A receptor (unknown origin) at 10000 nM by radioligand displacement assay relative to control
[29] = molecular target: Alpha-2A adrenergic receptor (Homo sapiens) (UniProt P08913); experiment: Binding affinity to alpha2A receptor (unknown origin) at 10000 nM by radioligand displacement assay relative to control
[30] = molecular target: Beta-1 adrenergic receptor (Homo sapiens) (UniProt P08588); experiment: Binding affinity to beta1 receptor (unknown origin) at 10000 nM by radioligand displacement assay relative to control
[31] = molecular target: Beta-2 adrenergic receptor (Homo sapiens) (UniProt P07550); experiment: Binding affinity to beta2 receptor (unknown origin) at 10000 nM by radioligand displacement assay relative to control
[32] = molecular target: D(3) dopamine receptor (Homo sapiens) (UniProt P35462); experiment: Binding affinity to D3 receptor (unknown origin) at 10000 nM by radioligand displacement assay relative to control
[33] = molecular target: Delta-type opioid receptor (Homo sapiens) (UniProt P41143); experiment: Binding affinity to DOR receptor (unknown origin) at 10000 nM by radioligand displacement assay relative to control
[34] = molecular target: Muscarinic acetylcholine receptor M4 (Homo sapiens) (UniProt P08173); experiment: Binding affinity to M4 receptor (unknown origin) at 10000 nM by radioligand displacement assay relative to control
[35] = molecular target: Muscarinic acetylcholine receptor M5 (Homo sapiens) (UniProt P08912); experiment: Binding affinity to M5 receptor (unknown origin) at 10000 nM by radioligand displacement assay relative to control
[36] = molecular target: Sodium-dependent serotonin transporter (Homo sapiens) (UniProt P31645); experiment: Binding affinity to SERT receptor (unknown origin) at 10000 nM by radioligand displacement assay relative to control
[37] = molecular target: Sigma non-opioid intracellular receptor 1 (Homo sapiens) (UniProt Q99720); experiment: Binding affinity to sigma1 receptor (unknown origin) at 10000 nM by radioligand displacement assay relative to control
[38] = molecular target: Sodium-dependent dopamine transporter (Homo sapiens, UniProt Q01959); experiment: Binding affinity to DAT receptor (unknown origin) by radioligand displacement assay
[39] = molecular target: Histamine H1 receptor (Homo sapiens, UniProt P35367); experiment: Binding affinity to H1 receptor (unknown origin) by radioligand displacement assay
[40] = in vitro; settings: human, PC-3M cells expressing PTB/GFP fusion protein

5-hydroxytryptamine receptor 1B (Homo sapiens), sequence (P28222 whole entry): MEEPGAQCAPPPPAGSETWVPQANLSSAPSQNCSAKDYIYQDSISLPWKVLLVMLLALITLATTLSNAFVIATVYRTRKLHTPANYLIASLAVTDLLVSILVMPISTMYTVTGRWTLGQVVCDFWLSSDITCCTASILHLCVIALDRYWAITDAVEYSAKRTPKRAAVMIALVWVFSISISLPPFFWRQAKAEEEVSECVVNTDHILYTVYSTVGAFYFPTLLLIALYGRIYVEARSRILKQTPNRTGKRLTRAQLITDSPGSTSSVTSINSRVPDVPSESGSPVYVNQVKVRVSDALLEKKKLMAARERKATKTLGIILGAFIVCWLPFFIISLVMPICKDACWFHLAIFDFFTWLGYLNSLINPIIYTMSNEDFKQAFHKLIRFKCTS
Sodium-dependent dopamine transporter, sequence (Q01959 whole entry): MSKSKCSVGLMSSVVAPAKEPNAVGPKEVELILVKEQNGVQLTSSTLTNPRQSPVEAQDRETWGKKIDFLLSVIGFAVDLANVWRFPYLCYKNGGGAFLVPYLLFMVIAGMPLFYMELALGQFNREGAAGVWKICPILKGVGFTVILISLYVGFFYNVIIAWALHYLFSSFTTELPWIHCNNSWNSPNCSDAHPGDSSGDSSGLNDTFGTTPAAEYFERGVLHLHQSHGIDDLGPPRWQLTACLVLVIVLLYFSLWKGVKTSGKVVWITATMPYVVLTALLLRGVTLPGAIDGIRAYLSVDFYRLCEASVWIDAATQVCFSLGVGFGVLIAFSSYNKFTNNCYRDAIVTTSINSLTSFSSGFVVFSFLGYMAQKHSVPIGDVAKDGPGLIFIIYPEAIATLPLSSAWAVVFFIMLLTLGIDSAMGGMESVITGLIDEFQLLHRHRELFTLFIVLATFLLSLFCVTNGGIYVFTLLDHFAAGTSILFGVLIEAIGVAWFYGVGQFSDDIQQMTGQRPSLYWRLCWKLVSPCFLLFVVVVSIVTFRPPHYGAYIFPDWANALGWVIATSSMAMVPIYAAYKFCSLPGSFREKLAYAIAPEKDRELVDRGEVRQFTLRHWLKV
5-hydroxytryptamine receptor 5A (Homo sapiens), sequence (P47898 whole entry): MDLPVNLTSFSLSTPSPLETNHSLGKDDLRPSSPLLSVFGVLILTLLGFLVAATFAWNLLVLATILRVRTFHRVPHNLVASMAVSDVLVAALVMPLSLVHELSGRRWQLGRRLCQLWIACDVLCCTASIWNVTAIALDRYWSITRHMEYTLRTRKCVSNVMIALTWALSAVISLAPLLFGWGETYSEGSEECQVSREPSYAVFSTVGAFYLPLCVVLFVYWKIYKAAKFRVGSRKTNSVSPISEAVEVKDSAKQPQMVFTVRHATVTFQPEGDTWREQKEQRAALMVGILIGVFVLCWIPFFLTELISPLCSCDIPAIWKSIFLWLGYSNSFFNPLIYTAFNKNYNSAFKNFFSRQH
Muscarinic acetylcholine receptor M4 (Homo sapiens), sequence (P08173 whole entry): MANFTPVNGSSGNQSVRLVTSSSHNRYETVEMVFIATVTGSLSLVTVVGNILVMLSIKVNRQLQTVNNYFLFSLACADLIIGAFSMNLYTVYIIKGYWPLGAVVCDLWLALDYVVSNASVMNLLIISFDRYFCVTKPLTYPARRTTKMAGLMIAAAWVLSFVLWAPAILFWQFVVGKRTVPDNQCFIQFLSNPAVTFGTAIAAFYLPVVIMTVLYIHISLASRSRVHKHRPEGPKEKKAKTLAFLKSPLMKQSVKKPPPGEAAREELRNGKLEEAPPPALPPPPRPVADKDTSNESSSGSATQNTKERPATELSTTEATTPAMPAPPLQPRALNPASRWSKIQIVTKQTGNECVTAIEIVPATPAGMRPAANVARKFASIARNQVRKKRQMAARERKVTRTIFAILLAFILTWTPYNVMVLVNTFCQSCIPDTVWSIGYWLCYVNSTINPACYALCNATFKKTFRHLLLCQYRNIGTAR
Muscarinic acetylcholine receptor M5 (Homo sapiens), sequence (P08912 whole entry): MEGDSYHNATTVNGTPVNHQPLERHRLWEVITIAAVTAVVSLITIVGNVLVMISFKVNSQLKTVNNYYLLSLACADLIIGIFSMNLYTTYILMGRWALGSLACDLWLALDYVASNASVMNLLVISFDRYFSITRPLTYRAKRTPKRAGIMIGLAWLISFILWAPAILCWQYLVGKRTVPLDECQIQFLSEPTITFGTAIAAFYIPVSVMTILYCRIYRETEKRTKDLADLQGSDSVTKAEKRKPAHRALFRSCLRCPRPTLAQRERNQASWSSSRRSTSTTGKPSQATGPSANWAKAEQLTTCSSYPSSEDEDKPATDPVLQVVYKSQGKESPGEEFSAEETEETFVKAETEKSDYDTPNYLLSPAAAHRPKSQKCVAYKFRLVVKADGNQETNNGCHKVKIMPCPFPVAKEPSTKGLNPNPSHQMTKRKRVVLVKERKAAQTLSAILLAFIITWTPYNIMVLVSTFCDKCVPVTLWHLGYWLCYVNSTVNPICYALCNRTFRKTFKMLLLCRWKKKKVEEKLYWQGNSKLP
D(3) dopamine receptor (Homo sapiens), sequence (P35462 whole entry): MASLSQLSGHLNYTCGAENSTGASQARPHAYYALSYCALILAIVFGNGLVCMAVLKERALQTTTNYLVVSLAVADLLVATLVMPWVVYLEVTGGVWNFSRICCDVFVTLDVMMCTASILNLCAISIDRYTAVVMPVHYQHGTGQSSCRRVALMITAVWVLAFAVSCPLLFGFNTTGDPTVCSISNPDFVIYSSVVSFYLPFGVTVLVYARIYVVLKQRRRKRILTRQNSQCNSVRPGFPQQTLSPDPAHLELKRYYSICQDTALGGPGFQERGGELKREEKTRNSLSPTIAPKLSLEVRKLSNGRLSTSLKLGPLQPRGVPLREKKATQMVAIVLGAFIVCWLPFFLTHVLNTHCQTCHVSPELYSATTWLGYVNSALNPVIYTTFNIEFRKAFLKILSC
5-hydroxytryptamine receptor 1D (Homo sapiens), sequence (P28221 whole entry): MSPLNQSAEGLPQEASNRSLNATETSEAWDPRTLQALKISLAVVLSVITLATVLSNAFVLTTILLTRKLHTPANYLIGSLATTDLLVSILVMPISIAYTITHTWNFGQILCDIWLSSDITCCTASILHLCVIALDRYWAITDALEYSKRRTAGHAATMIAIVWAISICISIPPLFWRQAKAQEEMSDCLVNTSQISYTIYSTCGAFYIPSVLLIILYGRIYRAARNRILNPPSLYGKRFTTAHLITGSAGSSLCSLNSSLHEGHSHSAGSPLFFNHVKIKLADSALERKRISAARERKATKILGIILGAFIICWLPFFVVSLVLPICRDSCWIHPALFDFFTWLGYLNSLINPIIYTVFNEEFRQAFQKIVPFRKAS
Histamine H1 receptor, sequence (P35367 whole entry, the tested form may be a part): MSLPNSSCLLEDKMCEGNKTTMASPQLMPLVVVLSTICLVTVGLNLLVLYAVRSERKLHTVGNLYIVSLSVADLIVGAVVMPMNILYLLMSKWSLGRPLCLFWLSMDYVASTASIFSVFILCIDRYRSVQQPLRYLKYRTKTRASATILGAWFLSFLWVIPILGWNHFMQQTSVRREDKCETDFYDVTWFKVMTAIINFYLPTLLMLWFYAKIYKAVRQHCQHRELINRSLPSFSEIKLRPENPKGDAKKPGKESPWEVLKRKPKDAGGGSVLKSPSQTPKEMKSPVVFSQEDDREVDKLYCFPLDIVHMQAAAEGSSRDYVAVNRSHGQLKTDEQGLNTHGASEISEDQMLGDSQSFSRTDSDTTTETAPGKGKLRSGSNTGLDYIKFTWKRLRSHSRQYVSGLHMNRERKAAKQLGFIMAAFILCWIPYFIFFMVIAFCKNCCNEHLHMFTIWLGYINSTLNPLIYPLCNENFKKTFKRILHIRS
Beta-2 adrenergic receptor (Homo sapiens), sequence (P07550 whole entry, looked up): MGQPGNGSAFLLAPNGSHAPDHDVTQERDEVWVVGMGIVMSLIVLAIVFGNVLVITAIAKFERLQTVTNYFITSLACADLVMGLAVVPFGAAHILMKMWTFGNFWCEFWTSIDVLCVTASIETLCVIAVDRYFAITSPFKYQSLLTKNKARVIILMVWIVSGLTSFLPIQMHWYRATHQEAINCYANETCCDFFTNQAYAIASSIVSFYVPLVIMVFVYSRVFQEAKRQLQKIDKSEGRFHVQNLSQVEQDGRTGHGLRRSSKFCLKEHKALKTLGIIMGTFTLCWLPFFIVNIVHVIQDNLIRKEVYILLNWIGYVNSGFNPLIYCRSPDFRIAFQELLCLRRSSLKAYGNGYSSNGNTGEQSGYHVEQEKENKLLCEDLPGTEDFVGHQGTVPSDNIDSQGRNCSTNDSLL
Alpha-2A adrenergic receptor (Homo sapiens), sequence (P08913 whole entry): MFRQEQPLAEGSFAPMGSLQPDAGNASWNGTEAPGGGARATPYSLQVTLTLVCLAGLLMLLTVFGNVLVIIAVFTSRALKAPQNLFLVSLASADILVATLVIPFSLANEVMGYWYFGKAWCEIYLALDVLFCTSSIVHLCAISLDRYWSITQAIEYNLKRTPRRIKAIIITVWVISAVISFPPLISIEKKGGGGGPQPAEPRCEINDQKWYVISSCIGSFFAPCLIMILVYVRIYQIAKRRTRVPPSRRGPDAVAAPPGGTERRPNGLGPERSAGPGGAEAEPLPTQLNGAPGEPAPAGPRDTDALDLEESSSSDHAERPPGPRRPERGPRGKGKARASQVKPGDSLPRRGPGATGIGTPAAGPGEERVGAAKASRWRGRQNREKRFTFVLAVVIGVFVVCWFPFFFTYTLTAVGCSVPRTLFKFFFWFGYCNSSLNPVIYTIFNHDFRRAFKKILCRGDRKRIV
Delta-type opioid receptor (Homo sapiens), sequence (P41143 whole entry): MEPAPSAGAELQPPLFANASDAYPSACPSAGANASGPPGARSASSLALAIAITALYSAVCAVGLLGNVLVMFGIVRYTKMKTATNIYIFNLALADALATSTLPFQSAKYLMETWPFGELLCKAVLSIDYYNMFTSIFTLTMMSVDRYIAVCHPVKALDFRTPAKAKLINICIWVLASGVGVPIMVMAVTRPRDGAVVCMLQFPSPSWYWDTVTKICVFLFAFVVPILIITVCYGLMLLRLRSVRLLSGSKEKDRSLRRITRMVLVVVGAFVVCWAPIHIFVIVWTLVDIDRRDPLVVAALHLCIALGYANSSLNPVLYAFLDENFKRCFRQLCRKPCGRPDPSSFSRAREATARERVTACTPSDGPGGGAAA

With `N=c1c2c(-c3ccccc3)c(-c3ccccc3)n(Cc3ccccc3)c2ncn1[C@H]1CC[C@H](O)CC1` [ML-246] the IC50 [1] was 7.65 µM, the half-life at 1 h [2] was 2 h and the Activity [3] was “Toxic”. The IC50 [4] was 0.61 µM, the Activity [5] was “Dde” and the solubility kinetic [6] was > 99 µM and > 47 µg/mL. The concentration at 48 h [7] was 1320 nM, the Activity [8] was “Dde” and the Activity [9] was “Dde”. For the same compound, the Activity [10] was “Dde”, the Activity [11] was “Dde” and the Activity [12] was “Dde”. For the same compound, the Activity [13] was “Dde”, the Activity [14] was “Dde” and the Activity [15] was “Dde”. The Activity [16] was “Dde”, the Activity [17] was “Dde” and the Activity [18] was “Dde”. The Activity [19] was “Dde”, the Activity [20] was “Dde” and the Activity [21] was “Dde”. The Activity [22] was “Dde”, the Activity [23] was “Dde” and the Activity [24] was “Dde”. The Activity [25] was “Dde”, the Activity [26] was less than 50% and the Activity [27] was less than 50%. The Activity [28] was less than 50%, the Activity [29] was less than 50% and the Activity [30] was less than 50%. The Activity [31] was less than 50%, the Activity [32] was less than 50% and the Activity [33] was less than 50%. It also gave an Activity [34] of less than 50%, an Activity [35] of less than 50% and an Activity [36] of less than 50%. For the same compound, the Activity [37] was less than 50%, the Ki [38] was 3.41 µM and the Ki [39] was 3.56 µM. It also gave a selectivity ratio [40] of 38.3.
